Source: ChEMBL document CHEMBL1140176, “Intracellular trapping of cycloSal-pronucleotides: modification of prodrugs with amino acid esters” (J Med Chem, 2008)

What was measured:
[1] = Stability in 25 mM phosphate buffer assessed as hydrolysis half life at pH 7.3; format: physicochemical; conditions: for half-life: phosphate buffer; for t1/2: buffer
[2] = (§1) Cytotoxicity against human CEM cells; format: cell-based, CCRF-CEM; conditions: CEM cells
In short: (§2)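 Wild-type CEM cells exposed to test compound dilutions. Value reported as 50% cytotoxic concentration.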

[3] = (§3) Stability in human CEM cell extract assessed as hydrolysis half life at pH 6.9; format: ADME, CCRF-CEM; conditions: CEM cell extract
[4] = test system: Human immunodeficiency virus 1; experiment: Antiviral activity against HIV1 in human CEM cells; format: functional, organism-based; conditions: Human immunodeficiency virus 1, CCRF-CEM
In short: (§4)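 CEM/0 cells at 4 × 10⁵ cells/mL infected with HIV-1 or HIV-2 (ROD, stocks from infected MT-4 supernatants) at ~100 CCID₅₀/mL, mixed 1:1 with serial compound dilutions. Giant cell formation scored microscopically after 4-5 days.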

[5] = test system: Human immunodeficiency virus 2; experiment: Antiviral activity against HIV2 ROD in human CEM cells; format: functional, organism-based, CCRF-CEM; in short: as §4
[6] = test system: Human immunodeficiency virus 2; experiment: Antiviral activity against HIV2 ROD in thymidine kinase deficient human CEM cells; format: functional, organism-based, CCRF-CEM
In short: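 Thymidine kinase-deficient CEM/TK⁻ cells at 4 × 10⁵ cells/mL infected with HIV-2 ROD at ~100 CCID₅₀/mL, then mixed 1:1 with compound dilutions. Microscopic scoring of giant cell formation at 4-5 days. EC50 is the mean of two to three independent experiments.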

[7] = test system: Serum; experiment: Stability in human serum assessed as hydrolysis half life at pH 6.8; format: ADME, cell-free
In short: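 Human serum at 50%, diluted with phosphate buffered saline to pH 6.8. Triester conversion followed over time and hydrolysis half-life derived.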

[8] = test system: CCRF-CEM; experiment: as §1; format: cell-based; conditions: ccrf-cem; in short: as §2
[9] = test system: CCRF-CEM; experiment: as §3; format: ADME; conditions: ccrf-cem
[10] = Human immunodeficiency virus 2, ROD, CCRF-CEM

SMILES	half-life [1]	CC50 [2]	half-life [3]	EC50 [4]	EC50 [5, 10]	EC50 [6, 10]	t1/2 [7]	t1/2 [1]	CC50 [8]	t1/2 [9]	EC50 ([5]; ccrf-cem)	EC50 ([6]; ccrf-cem)
COC(=O)CNC(=O)CCc1ccc2c(c1)COP(=O)(OC[C@@H]1C=C[C@H](n3cc(C)c(=O)[nH]c3=O)O1)O2 (some centres not stated)	6.5 h	220000 nM	4.5 h	2000 nM	1600 nM	4000 nM	–	–	–	–	–	–
COC(=O)[C@@H](C)NC(=O)CCc1ccc2c(c1)COP(=O)(OC[C@@H]1C=C[C@H](n3cc(C)c(=O)[nH]c3=O)O1)O2 (some centres not stated)	5 h	61000 nM	6.2 h	400 nM	400 nM	4200 nM	–	–	–	–	–	–
Cc1cn([C@H]2C=C[C@@H](COP3(=O)OCc4cc(CCC(=O)N[C@@H](C)C(=O)OC(C)(C)C)ccc4O3)O2)c(=O)[nH]c1=O (some centres not stated)	5.7 h	53000 nM	6.8 h	300 nM	400 nM	3800 nM	–	–	–	–	–	–
Cc1cn([C@H]2C=C[C@@H](COP3(=O)OCc4cc(CCC(=O)O)ccc4O3)O2)c(=O)[nH]c1=O (some centres not stated)	13 h	74000 nM	–	140 nM	800 nM	50000 nM	–	–	–	–	–	–
Cc1cn([C@H]2C=C[C@@H](COP3(=O)OCc4cc(CCC(=O)N5CCC[C@H]5C(=O)OCc5ccccc5)ccc4O3)O2)c(=O)[nH]c1=O (some centres not stated)	6.1 h	46000 nM	0.4 h	700 nM	1100 nM	21000 nM	–	–	–	–	–	–
Cc1cn([C@H]2C=C[C@@H](COP3(=O)OCc4cc(CCC(=O)NCC(=O)OCc5ccccc5)ccc4O3)O2)c(=O)[nH]c1=O (some centres not stated)	6.2 h	75000 nM	4.8 h	310 nM	470 nM	400 nM	–	–	–	–	–	–
COC(=O)[C@@H]1CCCN1C(=O)CCc1ccc2c(c1)COP(=O)(OC[C@@H]1C=C[C@H](n3cc(C)c(=O)[nH]c3=O)O1)O2 (some centres not stated)	7.9 h	182000 nM	1.1 h	1300 nM	1600 nM	2800 nM	–	–	–	–	–	–
COC(=O)[C@H](C)NC(=O)CCc1ccc2c(c1)COP(=O)(OC[C@@H]1C=C[C@H](n3cc(C)c(=O)[nH]c3=O)O1)O2 (some centres not stated)	6.4 h	152000 nM	1.1 h	800 nM	700 nM	2500 nM	–	–	–	–	–	–
Cc1cn([C@H]2C=C[C@@H](COP3(=O)OCc4cc(CCC(=O)N[C@@H](C)C(=O)O)ccc4O3)O2)c(=O)[nH]c1=O (some centres not stated)	12 h	77000 nM	7 h	500 nM	400 nM	4100 nM	–	–	–	–	–	–
Cc1cn([C@H]2C=C[C@@H](COP3(=O)OCc4cc(CCC(=O)N[C@@H](C)C(=O)OCc5ccccc5)ccc4O3)O2)c(=O)[nH]c1=O (stereo in doubt; form 1)	–	–	–	–	–	–	4.4 h	4.5 h	48000 nM	0.5 h	300 nM	–
Cc1cn([C@H]2C=C[C@@H](COP3(=O)OCc4cc(CCC(=O)N[C@@H](C)C(=O)OCc5ccccc5)ccc4O3)O2)c(=O)[nH]c1=O (stereo in doubt; form 2)	–	–	0.5 h	–	–	–	1.3 h	8.8 h	61000 nM	–	–	1000 nM
Cc1cn([C@H]2C=C[C@@H](COP3(=O)OCc4cc(CCC(=O)N[C@@H](C)C(=O)OCc5ccccc5)ccc4O3)O2)c(=O)[nH]c1=O (stereo in doubt; form 3)	6.4 h	–	–	300 nM	400 nM	–	–	–	23000 nM	–	–	300 nM
Cc1cn([C@H]2C=C[C@@H](CO)O2)c(=O)[nH]c1=O [STAVUDINE]	–	234000 nM	–	480 nM	630 nM	47500 nM	–	–	–	–	–	–
